Like-named read-outs stand apart in the source and are kept apart here. Non-standard residues stand in square brackets, D forms with d. No end group written: not given here. pT = C[C@@H](OP(=O)(O)O)[C@H](N)C(=O)O
Columns and labels:
[1] = target: Truncated LRRK2 mutant G2019S (aa 970–2527) (human) (UniProt Q5S007); test: enzyme inhibition kinetics
[2] = target: T1, LRRK2 mutant t-G2019S (aa 970–2527) (Homo sapiens, UniProt Q5S007, G2019S); type: biochemical; settings: for KA (ATP): t-G2019S
[3] = target: T2, truncated wild-type LRRK2 (aa 970–2527) (Homo sapiens, UniProt Q5S007); type: biochemical; settings: for KA (ATP): t-WT
truncated LRRK2 proteins = test: Effect of GTP or GDP on kinase activity; type: biochemical, human; settings: in vitro
[4] = target: T1, LRRK2 mutant t-G2019S (aa 970–2527); test: TR-FRET assay of PLK-peptide phosphorylation, initial velocity and inhibition; type: biochemical
How it was run: (§1)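 Baculovirus-expressed truncated LRRK2 (aa 970–2527). ATP varied at several fixed PLK-peptide levels. Started with 4 nM enzyme; duplicate wells, RT, 4 h. Stopped with 10 mM EDTA; 2 nM Eu-anti-phospho-PLK added for 2 h; TR-FRET read. Initial velocities fitted by nonlinear least squares to two-substrate rate equations.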

[5] = target: T2, truncated wild-type LRRK2 (aa 970–2527); test: TR-FRET assay of PLK-peptide phosphorylation; type: biochemical
How it was run: as §1

t-wt LRRK2 = t-wt LRRK2 (Homo sapiens, UniProt Q5S007); type: biochemical; settings: t-wt LRRK2 treated with NEM
[6] = system: t-wt LRRK2 (GTPase activity); test: Radiometric TLC assay of LRRK2-catalyzed GTP hydrolysis; type: biochemical, human; settings: pH 7.4, room temperature, Michaelis-Menten fit
How it was run: (§2)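 Baculovirus-expressed truncated LRRK2 (aa 970–2527), wild-type or G2019S. Run in triplicate, 20 min at room temperature, quenched with 20 mM EDTA. GDP resolved by PEI-cellulose TLC (0.5 M KH2PO4, pH 3.4) and scintillation-counted. Initial velocities versus [GTP] fitted to Michaelis-Menten.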

[7] = system: mutant t-G2019S (GTPase activity); test: as above; type: biochemical, human
How it was run: as §2

[8] = target: Truncated wild-type LRRK2 (aa 970–2527) (human, UniProt Q5S007 970-2527); test: enzyme inhibition kinetics
Sequence of Truncated wild-type LRRK2 (aa 970–2527) (Q5S007 970-2527): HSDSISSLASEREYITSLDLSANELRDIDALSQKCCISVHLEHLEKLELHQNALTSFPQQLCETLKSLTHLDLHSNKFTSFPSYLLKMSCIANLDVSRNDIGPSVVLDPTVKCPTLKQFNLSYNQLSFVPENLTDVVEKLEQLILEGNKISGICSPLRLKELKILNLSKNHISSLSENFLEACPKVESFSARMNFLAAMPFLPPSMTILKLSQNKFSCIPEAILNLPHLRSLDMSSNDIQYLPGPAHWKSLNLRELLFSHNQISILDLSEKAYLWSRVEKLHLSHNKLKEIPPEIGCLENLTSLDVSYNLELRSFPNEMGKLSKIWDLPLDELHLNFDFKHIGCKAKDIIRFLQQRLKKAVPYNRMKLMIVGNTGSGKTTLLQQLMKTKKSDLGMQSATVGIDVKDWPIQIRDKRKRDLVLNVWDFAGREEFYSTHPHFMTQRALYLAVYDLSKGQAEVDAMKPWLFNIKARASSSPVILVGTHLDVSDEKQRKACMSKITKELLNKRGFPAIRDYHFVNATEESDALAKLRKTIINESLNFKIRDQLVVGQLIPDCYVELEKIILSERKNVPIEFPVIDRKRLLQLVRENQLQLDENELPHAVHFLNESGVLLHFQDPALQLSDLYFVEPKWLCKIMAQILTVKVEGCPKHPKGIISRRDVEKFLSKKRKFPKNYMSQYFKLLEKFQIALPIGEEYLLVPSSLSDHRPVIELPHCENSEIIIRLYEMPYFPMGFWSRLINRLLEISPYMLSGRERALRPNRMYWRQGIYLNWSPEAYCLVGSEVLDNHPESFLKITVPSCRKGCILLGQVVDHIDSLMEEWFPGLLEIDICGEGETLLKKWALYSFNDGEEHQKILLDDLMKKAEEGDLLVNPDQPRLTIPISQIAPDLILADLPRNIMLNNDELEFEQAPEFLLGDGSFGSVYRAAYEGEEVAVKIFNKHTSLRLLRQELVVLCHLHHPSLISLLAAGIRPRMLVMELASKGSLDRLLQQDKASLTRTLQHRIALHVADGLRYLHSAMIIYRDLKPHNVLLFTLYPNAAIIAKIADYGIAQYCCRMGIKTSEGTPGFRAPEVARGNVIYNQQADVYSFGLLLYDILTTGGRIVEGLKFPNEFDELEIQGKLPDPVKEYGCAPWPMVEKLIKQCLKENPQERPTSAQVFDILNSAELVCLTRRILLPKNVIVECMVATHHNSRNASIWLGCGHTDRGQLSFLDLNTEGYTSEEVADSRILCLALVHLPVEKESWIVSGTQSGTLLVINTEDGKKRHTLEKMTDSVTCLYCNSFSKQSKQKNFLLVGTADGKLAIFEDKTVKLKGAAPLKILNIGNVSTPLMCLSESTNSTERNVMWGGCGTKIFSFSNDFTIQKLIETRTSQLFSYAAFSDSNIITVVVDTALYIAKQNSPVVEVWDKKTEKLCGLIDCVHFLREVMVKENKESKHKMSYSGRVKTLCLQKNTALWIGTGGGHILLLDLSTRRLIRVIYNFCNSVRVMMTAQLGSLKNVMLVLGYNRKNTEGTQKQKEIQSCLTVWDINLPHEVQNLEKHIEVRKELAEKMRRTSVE

T2 sequence (Q5S007 970-2527): as above
Sequence of Truncated LRRK2 mutant G2019S (aa 970–2527) (human) (Q5S007 970-2527 G2019S): as the sequence (Q5S007 970-2527) above, with G1050S counted along it
T1 sequence (Q5S007 970-2527 G2019S): as the sequence (Q5S007 970-2527) above, with G1050S counted along it
Sequence of t-wt LRRK2 (Q5S007 970-2527): as the sequence (Q5S007 970-2527) above

LRRKtide^A (peptide)
Ki,e (variable substrate ATP, noncompetitive; LRRKtide^S phosphorylation) [1]: 800 µM | Ki,e (variable substrate ATP, noncompetitive; PLK-peptide phosphorylation) [1]: 800 µM | Ki,ea (variable substrate ATP, noncompetitive; LRRKtide^S phosphorylation) [1]: 500 µM | Ki,ea (variable substrate ATP, noncompetitive; PLK-peptide phosphorylation) [1]: 500 µM | Ki,ea (variable substrate LRRKtide^S, competitive) [1]: 500 µM | Ki,ea (variable substrate PLK-peptide, competitive) [1]: 500 µM

RLGRDKYKTLRQIRQ [LRRKtide]
Kb [2]: 79 ± 11 µM | Kb [3]: 87 ± 11 µM

Nc1nc2c(ncn2[C@@H]2O[C@H](COP(=O)(O)OP(=O)(O)O)[C@@H](O)[C@H]2O)c(=O)[nH]1 [GDP]
effect on kinase activity (truncated LRRK2 proteins): unable to detect any effect

RRRSLLE [PLK-peptide]
α ([4]; TR-FRET, interaction factor (eq 3)): 0.6 ± 0.3 | tighter binding relative to LRRKtide ([5]; from differences in Km values): > 200 fold | α ([5]; t-WT, TR-FRET, interaction factor (eq 3)): 0.5 ± 0.1

Nc1ncnc2c1ncn2[C@@H]1O[C@H](COP(=O)(O)OP(=O)(O)O)[C@@H](O)[C@H]1O [ADP]
inhibition mechanism ([2]; LRRKtide phosphorylation, variable substrate LRRKtide): noncompetitive

CCN1C(=O)C=CC1=O [NEM, N-ethylmaleimide]
inhibition of LRRK2, dose-response (t-wt LRRK2): complete inhibition at high NEM concentration

RRRSLLE (Only the motif RRRSLLE is printed; The Ser is the phosphoaccept) [PLK-peptide]
Kb ([4]; read-out: KB (phosphoryl acceptor), TR-FRET, averaged from two independent experiments): 0.5 ± 0.2 µM | Kb ([5]; read-out: KB (phosphoryl acceptor), t-WT, TR-FRET, averaged from two independent experiments): 0.43 ± 0.05 µM

Nc1nc2c(ncn2[C@@H]2O[C@H](COP(=O)(O)OP(=O)(O)OP(=O)(O)O)[C@@H](O)[C@H]2O)c(=O)[nH]1 [GTP]
effect on kinase activity (truncated LRRK2 proteins): unable to detect any effect | KGTP [6]: 0.7 ± 0.1 mM | kcat (GTP hydrolysis) ([6]; triplicate): 0.04 ± 0.004 s⁻¹ | decrease of GTPase activity by the mutation ([7]; t-G2019S versus t-wt): 20% | KGTP ([7]; t-G2019S, pH 7.4, room temperature, Michaelis-Menten fit): 0.4 ± 0.1 mM | kcat (GTP hydrolysis) ([7]; t-G2019S, pH 7.4, room temperature, Michaelis-Menten fit, triplicate): 0.03 ± 0.002 s⁻¹

Nc1ncnc2c1ncn2[C@@H]1O[C@H](COP(=O)(O)OP(=O)(O)OP(=O)(O)O)[C@@H](O)[C@H]1O [ATP]
KA (ATP) ([2]; phosphoryl acceptor LRRKtide): 101 ± 16 µM | KA (ATP) ([2]; phosphoryl acceptor LRRKtide^S): 161 ± 38 µM | KA (ATP) ([4]; phosphoryl acceptor PLK-peptide): 10 ± 3.9 µM | KA (ATP) ([5]; t-WT, phosphoryl acceptor PLK-peptide): 7.1 ± 0.7 µM | KA (ATP) ([3]; phosphoryl acceptor LRRKtide): 69 ± 6.6 µM | KA (ATP) ([3]; phosphoryl acceptor LRRKtide^S): 77 ± 19 µM

RLGRDKYK[pT]LRQIRQ (not fully specified; printed as RLGRDKYK(PO4)TLRQIRQ) [PO4-LRRKtide]
binding result [8]: binds

— article PMC3205922 (Biochemistry, 2011)
